Experimental data as given in publication PMC8496042 (RSC Chemical Biology, 2021).

Molecular target: T1, PAP(248–286) (Homo sapiens, UniProt P15309)
T1 sequence (P15309 248-286): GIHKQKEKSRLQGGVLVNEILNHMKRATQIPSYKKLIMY
Test: isothermal titration calorimetry
Type: binding
In short: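 Freshly prepared monomeric peptide (600 μM) in deionized water brought to 1× PBS was titrated from the syringe into a low-volume nano-ITC cell holding the test compound (80 μM). The compound was neutralised with NaOH to physiological pH and diluted in water/PBS. Both solutions were degassed 10 min at 37 °C. Heats and enthalpies were fitted with an independent binding model.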

For `O=C1O[C@H]([C@@H](O)CO)C(O)=C1O` [ascorbic acid], the Kd was 8.59 µM.
